Values after ≈ are worked out from the molar mass of the structure shown.
Legend:
CCRF-CEM [1] = experiment: Antiviral activity of compound was tested against viability virus infected CEM cell lines.; type: functional; details: Homo sapiens
CCRF-CEM [2] = experiment: Antiviral activity of compound were tested against HIV-2 virus infected CEM cell lines.; type: functional; details: Homo sapiens
Human alphaherpesvirus 1 [3] = experiment: Antiviral activity against HSV-1 virus infected HEF cell lines.; type: functional
How it was run: (§1)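 Human embryonic fibroblasts, from embryonic lung or embryonic skin-muscle, infected with the virus. Endpoint is the minimum inhibitory concentration that reduces virus-induced cytopathicity by 50%. Values are averages of at least two separate experiments.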

HEF [4] = experiment: Antiviral activity of compound was tested against HSV-2 virus infected HEF cell lines.; type: functional; details: Homo sapiens; how it was run: as §1
HEF [5] = experiment: Antiviral activity of compound was tested against TK-HSV-1 virus infected HEF cell lines.; type: functional; details: Homo sapiens; how it was run: as §1
HEF [6] = experiment: Antiviral activity of compound was tested against morphology virus infected HEF cell lines.; type: functional; details: Homo sapiens
HEF [7] = experiment: Antiviral activity of compound was tested against vaccinia virus infected HEF cell lines.; type: functional; details: Homo sapiens; how it was run: as §1
HEL [8] = experiment: Antiviral activity of compound was tested against proliferation virus infected HEL cell lines.; type: functional; details: Homo sapiens
HeLa [9] = experiment: Antiviral activity of compound was tested against morphology virus infected HeLa cell lines.; type: functional; details: Homo sapiens
HeLa [10] = experiment: Antiviral activity of compound was tested against polio-1 virus infected HeLa cell lines.; type: functional; details: Homo sapiens
How it was run: (§2)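 Vero (African green monkey kidney), HeLa (human epithelial) or HEL (human embryonic lung) cell monolayers infected with the virus. Readout is the minimum inhibitory concentration that reduces virus-induced cytopathicity by 50%. Values are averages of at least two separate experiments.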

[11] = tested on: Vesicular stomatitis virus; experiment: Antiviral activity against vesicular stomatitis virus infected HeLa cell lines.; type: functional; how it was run: as §2
HEL [12] = experiment: Antiviral activity of compound was tested against HCMV virus infected HEL cell lines.; type: functional; details: Homo sapiens; how it was run: as §2
HEL [13] = experiment: Antiviral activity of compound was tested against TK+VZV virus infected HEL cell lines.; type: functional; details: Homo sapiens; how it was run: as §2
HEL [14] = experiment: Antiviral activity of compound was tested against TK-VZV virus infected HEL cell lines.; type: functional; details: Homo sapiens; how it was run: as §2
HeLa [15] = experiment: Antiviral activity of compound was tested against Coxsackie B4 virus infected HeLa cell lines.; type: functional; details: Homo sapiens; how it was run: as §2
MDCK [16] = experiment: Antiviral activity tested against influenza A,H1N1 virus infected MDCK cell lines.; type: functional; details: Canis lupus familiaris
MDCK [17] = experiment: Antiviral activity of compound was tested against influenza A,H3N2 virus infected MDCK cell lines.; type: functional; details: Canis lupus familiaris
MDCK [18] = experiment: Antiviral activity of compound was tested against influenza […] virus infected MDCK cell lines; type: functional; details: Canis lupus familiaris
MDCK [19] = experiment: Antiviral activity of compound was tested against morphology virus infected MDCK cell lines.; type: functional; details: Canis lupus familiaris
Vero [20] = experiment: Antiviral activity of compound was tested against sindbis virus infected vero cell lines.; type: functional; details: Chlorocebus sabaeus; how it was run: as §2
Vero [21] = experiment: Antiviral activity of compound were tested against semliki forest virus infected vero cell lines.; type: functional; details: Chlorocebus sabaeus; how it was run: as §2
Vero [22] = experiment: Antiviral activity of compound was tested against Coxsackie B4 virus infected vero cell lines.; type: functional; details: Chlorocebus sabaeus; how it was run: as §2
Vero [23] = experiment: Antiviral activity of compound was tested against parainfluenza 3,[…] virus infected Vero cell lines.; type: functional; details: Chlorocebus sabaeus; how it was run: as §2
Vero [24] = experiment: Antiviral activity of compound was tested against reo1 virus infected vero cell lines.; type: functional; details: Chlorocebus sabaeus; how it was run: as §2
[25] = Antiviral activity against influenza A,H2N2 virus infected MDCK cell lines.; type: functional
Vero [26] = experiment: Antiviral activity of compound was tested against morphology virus infected Vero cell lines.; type: functional; details: Chlorocebus sabaeus
CCRF-CEM [27] = experiment: Antiviral activity of compound was tested against HIV-1 virus infected CEM cell lines.; type: functional; details: Homo sapiens
[28] = tested on: Vesicular stomatitis virus; experiment: Antiviral activity against vesicular stomatitis virus infected HEF cell lines.; type: functional; how it was run: as §1
HeLa [29] = experiment: Antiviral activity of compound was tested against stomatitis virus infected HeLa cell lines.; type: functional; details: Homo sapiens; how it was run: as §2
HEF [30] = experiment: Antiviral activity of compound was tested against vesicular virus infected HEF cell lines.; type: functional; details: Homo sapiens; how it was run: as §1
[31] = tested on: Human immunodeficiency virus 2; experiment: Antiviral activity against HIV-2 virus infected CEM cell lines.; type: functional, CCRF-CEM
Human alphaherpesvirus 2 = experiment: Antiviral activity against HSV-2 virus infected HEF cell lines.; type: functional; how it was run: as §1
Human alphaherpesvirus 1 [32] = experiment: Antiviral activity against TK-HSV-1 virus infected HEF cell lines.; type: functional; how it was run: as §1
Human respirovirus 3 = experiment: Antiviral activity against parainfluenza 3 virus infected Vero cell lines.; type: functional; how it was run: as §2

Compound | MIC50 (CCRF-CEM [1]) | MIC50 (HEF [6]) | MIC50 (HEF [7]) | MIC50 (HEL [8]) | MIC50 (HeLa [9]) | MIC50 (HeLa [10]) | MIC50 (HEL [12]) | MIC50 (HEL [13]) | MIC50 (HEL [14]) | MIC50 (HeLa [15]) | MIC50 (MDCK [16]) | MIC50 (MDCK [17]) | MIC50 (MDCK [18]) | MIC50 (MDCK [19]) | MIC50 (Vero [20]) | MIC50 (Vero [21]) | MIC50 (Vero [22]) | MIC50 (Vero [24]) | MIC50 [25] | MIC50 (Vero [26]) | also measured
CCN1CCOCC12C1CC3CC(C1)CC2C3 (stereo not drawn) | > 200 µg/mL | > 400 µg/mL | > 400 µg/mL | > 50 µg/mL | > 400 µg/mL | > 400 µg/mL | > 50 µg/mL | > 50 µg/mL | > 50 µg/mL | > 400 µg/mL | > 10 µg/mL | > 57 µg/mL | > 80 µg/mL | > 250 µg/mL | > 400 µg/mL | > 400 µg/mL | > 400 µg/mL | > 400 µg/mL | 10.5 µg/mL (≈ 44.6 µM) | > 400 µg/mL | MIC50 (CCRF-CEM [2]): > 200 µg/mL; MIC50 (Human alphaherpesvirus 1 [3]): > 400 µg/mL; MIC50 (HEF [4]): > 400 µg/mL; MIC50 (HEF [5]): > 400 µg/mL; MIC50 [11]: > 400 µg/mL; MIC50 (Vero [23]): > 400 µg/mL; MIC50 (CCRF-CEM [27]): 158 µg/mL (≈ 671 µM); MIC50 [28]: > 400 µg/mL
CN(C)CC1CCN(C23CC4CC(CC(C4)C2)C3)C1 (stereo not drawn) | 79 µg/mL (≈ 301 µM) | 40 µg/mL (≈ 152 µM) | > 10 µg/mL | > 50 µg/mL | 400 µg/mL (≈ 1520 µM) | > 200 µg/mL | > 20 µg/mL | > 20 µg/mL | > 50 µg/mL | > 200 µg/mL | > 36 µg/mL | > 100 µg/mL | > 100 µg/mL | 400 µg/mL (≈ 1520 µM) | > 100 µg/mL | > 100 µg/mL | > 100 µg/mL | > 100 µg/mL | 16.1 µg/mL (≈ 61.3 µM) | > 400 µg/mL | MIC50 (CCRF-CEM [2]): > 40 µg/mL; MIC50 (HEF [4]): > 10 µg/mL; MIC50 (HEF [5]): > 10 µg/mL; MIC50 (HeLa [29]): > 200 µg/mL; MIC50 (Vero [23]): > 100 µg/mL; MIC50 (CCRF-CEM [27]): > 23 µg/mL; MIC50 (HEF [30]): > 10 µg/mL
CN(C)CC1CCCN1C12CC3CC(CC(C3)C1)C2 (stereo not drawn) | > 200 µg/mL | > 400 µg/mL | > 200 µg/mL | > 50 µg/mL | > 400 µg/mL | > 400 µg/mL | > 50 µg/mL | > 50 µg/mL | > 50 µg/mL | > 400 µg/mL | > 70 µg/mL | 73 µg/mL (≈ 278 µM) | 60 µg/mL (≈ 229 µM) | > 250 µg/mL | > 400 µg/mL | > 400 µg/mL | > 400 µg/mL | > 400 µg/mL | 32.5 µg/mL (≈ 124 µM) | > 400 µg/mL | MIC50 [31]: > 200 µg/mL; MIC50 (Human alphaherpesvirus 1 [3]): > 200 µg/mL; MIC50 (Human alphaherpesvirus 2): > 200 µg/mL; MIC50 (Human alphaherpesvirus 1 [32]): > 200 µg/mL; MIC50 (HeLa [29]): > 400 µg/mL; MIC50 (Human respirovirus 3): > 400 µg/mL; MIC50 (CCRF-CEM [27]): 115 µg/mL (≈ 438 µM); MIC50 (HEF [30]): > 200 µg/mL

Reference: ChEMBL document CHEMBL1129609, “Synthesis and antiviral activity evaluation of some new aminoadamantane derivatives. 2” (1996)
